Test results: ChEMBL document CHEMBL1144999, “Identification of a novel, selective GABA(A) alpha5 receptor inverse agonist which enhances cognition” (J Med Chem, 2003)

Key:
[1] = biological target: T1, Gamma-aminobutyric acid receptor subunit alpha-5 (Homo sapiens) (UniProt P31644); test: Binding selectivity for human gamma-aminobutyric-acid A receptor alpha-5 over GABA A alpha1,alpha2 and alpha-3 receptors
T1 sequence (whole entry): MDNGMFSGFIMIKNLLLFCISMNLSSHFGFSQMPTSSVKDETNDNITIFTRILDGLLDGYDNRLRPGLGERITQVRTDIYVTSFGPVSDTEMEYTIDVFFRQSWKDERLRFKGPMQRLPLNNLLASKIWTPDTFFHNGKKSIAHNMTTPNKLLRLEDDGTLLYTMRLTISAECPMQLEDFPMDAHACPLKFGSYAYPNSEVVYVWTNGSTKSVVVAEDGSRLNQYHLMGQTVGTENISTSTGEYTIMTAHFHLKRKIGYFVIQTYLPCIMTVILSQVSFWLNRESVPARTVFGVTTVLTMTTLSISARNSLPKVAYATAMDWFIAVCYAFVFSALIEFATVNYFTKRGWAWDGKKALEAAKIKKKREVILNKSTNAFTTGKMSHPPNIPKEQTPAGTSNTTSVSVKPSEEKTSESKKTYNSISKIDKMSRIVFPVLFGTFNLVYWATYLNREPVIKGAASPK

[2] = biological target: T2, GABA-A receptor; alpha-2/beta-3/gamma-2 (Homo sapiens, UniProt P18507+P28472+P47869); test: Binding affinity to human gamma-amino butyric-acid A receptor alpha-2-beta-3-gamma-2, using a [3H]-Ro- 15-1788 radioligand; type: protein-complex assay
T2 sequence (P18507 whole entry): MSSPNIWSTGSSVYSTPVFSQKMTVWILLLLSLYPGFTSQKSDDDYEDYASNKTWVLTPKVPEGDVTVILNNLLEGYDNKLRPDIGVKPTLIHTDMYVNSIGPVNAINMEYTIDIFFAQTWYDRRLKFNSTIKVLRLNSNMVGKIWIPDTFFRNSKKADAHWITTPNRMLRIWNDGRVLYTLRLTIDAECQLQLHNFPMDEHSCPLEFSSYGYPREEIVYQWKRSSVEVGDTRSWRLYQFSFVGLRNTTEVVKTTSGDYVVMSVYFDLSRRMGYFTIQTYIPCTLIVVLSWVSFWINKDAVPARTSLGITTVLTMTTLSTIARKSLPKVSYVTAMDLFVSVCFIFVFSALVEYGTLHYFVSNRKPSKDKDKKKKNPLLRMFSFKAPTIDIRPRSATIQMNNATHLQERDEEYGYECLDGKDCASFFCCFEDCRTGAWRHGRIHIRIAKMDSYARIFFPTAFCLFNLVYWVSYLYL
T2 sequence (P28472 whole entry): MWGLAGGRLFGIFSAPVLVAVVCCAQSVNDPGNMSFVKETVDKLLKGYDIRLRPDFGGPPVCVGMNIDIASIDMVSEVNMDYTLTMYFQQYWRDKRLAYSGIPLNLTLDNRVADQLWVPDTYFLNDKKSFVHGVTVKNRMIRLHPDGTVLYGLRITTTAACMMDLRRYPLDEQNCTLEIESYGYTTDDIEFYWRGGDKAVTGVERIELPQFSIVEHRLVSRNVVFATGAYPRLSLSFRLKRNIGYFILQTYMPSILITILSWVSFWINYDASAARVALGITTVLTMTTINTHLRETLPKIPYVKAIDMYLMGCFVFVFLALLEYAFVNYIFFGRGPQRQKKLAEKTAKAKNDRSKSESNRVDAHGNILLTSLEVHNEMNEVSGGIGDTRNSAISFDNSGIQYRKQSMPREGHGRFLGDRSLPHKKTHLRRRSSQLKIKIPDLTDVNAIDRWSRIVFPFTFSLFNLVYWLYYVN
T2 sequence (P47869 whole entry): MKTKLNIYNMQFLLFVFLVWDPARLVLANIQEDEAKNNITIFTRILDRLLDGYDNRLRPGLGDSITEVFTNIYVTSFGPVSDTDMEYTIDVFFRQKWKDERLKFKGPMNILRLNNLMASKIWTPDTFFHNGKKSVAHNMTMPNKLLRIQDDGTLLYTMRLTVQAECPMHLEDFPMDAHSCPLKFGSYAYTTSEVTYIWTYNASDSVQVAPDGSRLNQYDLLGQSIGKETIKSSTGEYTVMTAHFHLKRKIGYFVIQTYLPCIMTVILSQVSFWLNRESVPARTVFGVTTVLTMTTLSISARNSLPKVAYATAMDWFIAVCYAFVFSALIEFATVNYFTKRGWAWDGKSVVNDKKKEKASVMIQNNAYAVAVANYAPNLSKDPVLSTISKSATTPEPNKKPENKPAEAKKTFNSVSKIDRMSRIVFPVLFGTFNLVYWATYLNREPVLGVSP
How it was run: (§1)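 Displacement of [3H]Ro 15-1788 binding from harvested L(tk-) cells stably expressing human recombinant GABA-A receptors with β3 and γ2 subunits plus α1, α2, α3 or α5. […] Ki given as geometric mean ± SEM of three independent determinations.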

[3] = biological target: T3, GABA-A receptor; alpha-3/beta-3/gamma-2 (Homo sapiens, UniProt P18507+P28472+P34903); test: Binding affinity to human gamma-amino butyric-acid A receptor alpha-3-beta-3-gamma-2, using a [3H]-Ro- 15-1788 radioligand; type: protein-complex assay; how it was run: as §1
T3 sequence (P18507 whole entry): T2 sequence (P18507 whole entry)
T3 sequence (P28472 whole entry): T2 sequence (P28472 whole entry)
T3 sequence (P34903 whole entry): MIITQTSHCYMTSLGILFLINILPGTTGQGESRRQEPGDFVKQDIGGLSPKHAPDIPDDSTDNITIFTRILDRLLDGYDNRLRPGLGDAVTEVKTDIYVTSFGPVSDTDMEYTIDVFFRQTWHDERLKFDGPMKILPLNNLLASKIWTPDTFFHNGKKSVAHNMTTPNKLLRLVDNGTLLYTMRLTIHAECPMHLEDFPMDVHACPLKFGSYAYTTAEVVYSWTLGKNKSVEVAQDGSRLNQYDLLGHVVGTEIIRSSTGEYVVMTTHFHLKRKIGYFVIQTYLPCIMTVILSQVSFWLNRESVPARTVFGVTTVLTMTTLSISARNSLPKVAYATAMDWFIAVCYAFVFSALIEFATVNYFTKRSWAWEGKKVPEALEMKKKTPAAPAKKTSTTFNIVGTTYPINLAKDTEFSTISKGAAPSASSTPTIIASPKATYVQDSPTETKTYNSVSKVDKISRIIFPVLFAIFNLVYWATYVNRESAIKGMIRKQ

[4] = biological target: T4, GABA-A receptor; alpha-1/beta-3/gamma-2 (Homo sapiens, UniProt P14867+P18507+P28472); test: Binding affinity to human gamma-aminobutyric-acid A receptor alpha-1-beta-3-gamma-2, determined using [3H]-Ro- 15-1788 radioligand; type: protein-complex assay; how it was run: as §1
T4 sequence (P14867 whole entry): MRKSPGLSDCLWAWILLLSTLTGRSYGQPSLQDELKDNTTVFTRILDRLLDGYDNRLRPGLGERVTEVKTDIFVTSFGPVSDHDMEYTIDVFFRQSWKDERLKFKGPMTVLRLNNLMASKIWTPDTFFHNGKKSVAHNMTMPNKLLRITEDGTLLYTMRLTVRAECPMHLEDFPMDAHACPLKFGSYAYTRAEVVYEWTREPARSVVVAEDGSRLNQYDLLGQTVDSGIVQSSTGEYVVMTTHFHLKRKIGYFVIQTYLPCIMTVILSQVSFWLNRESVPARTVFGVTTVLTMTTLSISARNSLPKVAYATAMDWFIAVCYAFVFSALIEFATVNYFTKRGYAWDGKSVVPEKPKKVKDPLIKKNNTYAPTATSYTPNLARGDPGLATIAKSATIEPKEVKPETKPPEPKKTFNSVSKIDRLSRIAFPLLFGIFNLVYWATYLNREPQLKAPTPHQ
T4 sequence (P18507 whole entry): T2 sequence (P18507 whole entry)
T4 sequence (P28472 whole entry): T2 sequence (P28472 whole entry)

[5] = biological target: T5, GABA-A receptor; alpha-5/beta-3/gamma-2 (Homo sapiens, UniProt P18507+P28472+P31644); test: Binding affinity to human GABA A alpha-5-beta-3-gamma-2 receptor, using a [3H]-Ro- 15-1788 radioligand; type: protein-complex assay; how it was run: as §1
T5 sequence (P18507 whole entry): T2 sequence (P18507 whole entry)
T5 sequence (P28472 whole entry): T2 sequence (P28472 whole entry)
T5 sequence (P31644 whole entry): T1 sequence (whole entry)

[6] = biological target: GABA-A receptor; alpha-5/beta-3/gamma-2 (Homo sapiens) (UniProt P18507+P28472+P31644); test: Efficacy for GABA-A receptor alpha-5-beta-3-gamma-2 subunits expressed in Xenopus laevis oocytes by two-electrode voltage clamp recording; type: cell-based; conditions: Oocyte
How it was run: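 Two-electrode voltage clamp on Xenopus laevis oocytes injected with human α5β3γ2 cDNA, recorded 2-4 days after injection. Expression checked with 3 mM GABA; oocytes with currents <0.3 μA rejected. A GABA EC20 was determined per oocyte. Compound applied at a single concentration near 100× Ki. Efficacy (%) = (current with compound/control EC20 current × 100) − 100.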

SMILES	Selectivity [1]	Ki [2]	Ki [3]	Ki [4]	Ki [5]	Efficacy [6]
CSc1sc(-c2ncn(C)n2)c2c1C(=O)CC(C)(C)C2	14	0.049 µM	0.102 µM	0.267 µM	0.019 µM	–
CSc1sc(-c2ccncc2)c2c1C(=O)CC(C)(C)C2	19	–	–	–	–	-20
CCCSc1sc(-c2cc[nH]n2)c2c1C(=O)CC(C)(C)C2	9	0.028 µM	0.041 µM	0.022 µM	0.0046 µM	–
CC1(C)CC(=O)c2c(SCCO)sc(-c3cc[nH]n3)c2C1	11	–	–	–	–	–
COc1sc(-c2cc[nH]n2)c2c1C(=O)CC(C)(C)C2	> 5	> 0.3 µM	> 0.3 µM	> 0.3 µM	0.067 µM	–
CSc1sc(-c2ccc[nH]2)c2c1C(=O)CC(C)(C)C2	> 4	> 0.3 µM	> 0.3 µM	> 0.3 µM	0.085 µM	–
CSc1sc(-c2ccccc2)c2c1C(=O)CC(C)(C)C2	–	> 0.3 µM	> 0.3 µM	> 0.3 µM	> 0.3 µM	–
CCCCSc1sc(-c2cc[nH]n2)c2c1C(=O)CC(C)(C)C2	10	0.184 µM	0.182 µM	0.057 µM	0.018 µM	–
CC(C)Oc1sc(-c2cc[nH]n2)c2c1C(=O)CC(C)(C)C2	18	0.182 µM	0.069 µM	0.119 µM	0.015 µM	–
CC(C)Sc1sc(-c2cc[nH]n2)c2c1C(=O)CC(C)(C)C2	6	–	–	–	–	–
CCc1sc(-c2cc[nH]n2)c2c1C(=O)CC(C)(C)C2	22	0.162 µM	0.24 µM	0.211 µM	0.011 µM	–
CC1(C)CC(=O)c2c(Sc3cccs3)sc(-c3cc[nH]n3)c2C1	8	0.0076 µM	0.018 µM	0.01 µM	0.0024 µM	–
CNc1sc(-c2cc[nH]n2)c2c1C(=O)CC(C)(C)C2	> 2	> 0.3 µM	> 0.3 µM	> 0.3 µM	0.132 µM	–
CSc1sc(-c2nccs2)c2c1C(=O)CC(C)(C)C2	28	–	–	–	–	-24
CC1(C)CC(=O)c2c(NCCO)sc(-c3cc[nH]n3)c2C1	> 4	> 0.3 µM	> 0.3 µM	> 0.3 µM	0.078 µM	–
CSc1sc(-c2cccnc2)c2c1C(=O)CC(C)(C)C2	28	–	–	–	–	-40
CCSc1sc(-c2cc[nH]n2)c2c1C(=O)CC(C)(C)C2	10	–	–	–	–	–
CC1(C)CC(=O)c2c(SCCO)sc(-c3ccccn3)c2C1	20	–	–	–	–	-39
CC1(C)CC(=O)c2c(SC(C)(C)C)sc(-c3cc[nH]n3)c2C1	> 2	> 0.3 µM	> 0.3 µM	> 0.3 µM	0.17 µM	–
CC1(C)CC(=O)c2c(SCCCO)sc(-c3cc[nH]n3)c2C1	13	0.046 µM	0.05 µM	0.06 µM	0.0047 µM	–
CSc1sc(-c2nc(C)no2)c2c1C(=O)CC(C)(C)C2	> 8	> 0.3 µM	0.185 µM	> 0.3 µM	0.037 µM	–
CC1(C)CC(=O)c2csc(-c3cc[nH]n3)c2C1	–	> 0.3 µM	> 0.3 µM	> 0.3 µM	> 0.3 µM	–
CSc1sc(-c2cncs2)c2c1C(=O)CC(C)(C)C2	12	0.161 µM	0.159 µM	0.175 µM	0.015 µM	–
